One experiment concerns NCI-H520. Description: Antiproliferative activity against human FGFR1-amplified NCI-H520 cells after 7 days by SRB assay. The following applies: NCI-H520, 168 h. (The SRB assay estimates cell density from bound dye.)
Experiment [1] deals with Tyrosine-protein kinase ABL1 (Homo sapiens), P00519 [Q252H]. Description: Inhibition of human phosphorylated ABL1 Q252H mutant expressed in HEK293 cells assessed as residual activity at 1000 nM after 30 mins by Kinomescan method relative to control. It counts as cell-based. The method in brief:
(§1)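 Single-point screen at a fixed 1 µM, run within a 456-kinase DiscoveRx KINOMEscan panel. Each kinase's read-out is Percent Control, i.e. signal relative to a control without compound. Hits were scored by a Percent Control < 35 cut-off, and an S(35) selectivity score was calculated across the non-mutant kinases.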

In experiment [2] the target is Mitogen-activated protein kinase kinase kinase 6 (Homo sapiens) (UniProt O95382). The experiment can be described thus: Inhibition of wild-type human partial length ASK2 (M278 to R972 residues) expressed in HEK293 cells assessed as residual activity at 1000 nM after 30 mins by Kinomescan method relative to control. It counts as cell-based.
Chain of Mitogen-activated protein kinase kinase kinase 6 (Homo sapiens) (O95382 whole entry, the tested form may be a part): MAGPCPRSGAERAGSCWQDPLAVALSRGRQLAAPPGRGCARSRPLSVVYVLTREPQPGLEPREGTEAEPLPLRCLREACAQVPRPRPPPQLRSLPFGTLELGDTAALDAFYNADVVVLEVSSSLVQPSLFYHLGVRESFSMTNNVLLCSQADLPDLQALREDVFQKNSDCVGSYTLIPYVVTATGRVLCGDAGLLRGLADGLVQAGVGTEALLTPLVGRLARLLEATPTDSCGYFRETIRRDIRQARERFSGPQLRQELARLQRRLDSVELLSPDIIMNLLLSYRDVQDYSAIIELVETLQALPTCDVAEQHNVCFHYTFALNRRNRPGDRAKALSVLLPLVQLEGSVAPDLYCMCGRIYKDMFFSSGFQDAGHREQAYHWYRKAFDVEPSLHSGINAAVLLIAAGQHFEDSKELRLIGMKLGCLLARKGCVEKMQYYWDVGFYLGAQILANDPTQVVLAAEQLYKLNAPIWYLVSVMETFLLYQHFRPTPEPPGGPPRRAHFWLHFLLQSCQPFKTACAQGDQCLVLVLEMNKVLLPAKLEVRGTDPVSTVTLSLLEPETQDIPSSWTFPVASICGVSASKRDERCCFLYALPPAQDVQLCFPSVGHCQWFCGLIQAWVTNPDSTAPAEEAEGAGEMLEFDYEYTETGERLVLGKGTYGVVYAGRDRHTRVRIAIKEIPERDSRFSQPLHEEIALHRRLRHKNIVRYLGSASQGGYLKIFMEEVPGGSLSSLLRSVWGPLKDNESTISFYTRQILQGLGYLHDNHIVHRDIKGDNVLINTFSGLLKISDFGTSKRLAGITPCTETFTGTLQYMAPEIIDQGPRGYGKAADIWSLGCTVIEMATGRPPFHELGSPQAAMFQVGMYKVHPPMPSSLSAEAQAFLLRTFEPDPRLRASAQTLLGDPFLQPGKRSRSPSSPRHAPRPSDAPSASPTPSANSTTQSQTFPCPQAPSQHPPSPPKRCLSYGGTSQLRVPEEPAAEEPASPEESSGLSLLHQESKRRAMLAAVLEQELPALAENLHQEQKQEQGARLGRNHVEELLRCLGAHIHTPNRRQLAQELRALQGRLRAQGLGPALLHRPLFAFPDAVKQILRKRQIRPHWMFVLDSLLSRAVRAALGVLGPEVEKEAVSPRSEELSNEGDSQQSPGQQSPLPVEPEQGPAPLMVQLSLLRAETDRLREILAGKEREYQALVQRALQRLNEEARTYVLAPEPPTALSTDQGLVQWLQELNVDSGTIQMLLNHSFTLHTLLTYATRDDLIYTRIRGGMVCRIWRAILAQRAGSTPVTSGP
The target of experiment [3] is Aurora kinase A (Homo sapiens) (UniProt O14965). Description: Inhibition of wild-type human partial length AURKA (E122 to K401 residues) expressed in HEK293 cells assessed as residual activity at 1000 nM after 30 mins by Kinomescan method relative to control. It counts as cell-based.
Chain of Aurora kinase A (Homo sapiens) (O14965 whole entry, the tested form may be a part): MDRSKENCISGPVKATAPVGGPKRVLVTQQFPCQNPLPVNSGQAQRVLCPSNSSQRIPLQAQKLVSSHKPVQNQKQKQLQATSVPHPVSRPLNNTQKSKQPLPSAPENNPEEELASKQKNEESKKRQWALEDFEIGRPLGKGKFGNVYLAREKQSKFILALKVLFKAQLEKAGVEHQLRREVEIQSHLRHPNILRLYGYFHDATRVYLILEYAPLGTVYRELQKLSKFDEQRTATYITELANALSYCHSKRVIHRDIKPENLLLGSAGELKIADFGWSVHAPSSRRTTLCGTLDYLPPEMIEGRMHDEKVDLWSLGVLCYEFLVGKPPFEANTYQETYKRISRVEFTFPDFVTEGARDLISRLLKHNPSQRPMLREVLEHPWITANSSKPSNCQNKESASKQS
Experiment [4] has as its target Cyclin-dependent kinase 5 (Homo sapiens) (UniProt Q00535). The experiment can be described thus: Inhibition of wild-type human full length CDK5 (M1 to P292 residues) expressed in Escherichia coli BL21 assessed as residual activity at 1000 nM after 30 mins by Kinomescan method relative to control. The essentials:
as §1

The target of experiment [5] is Serine/threonine-protein kinase Chk1 (Homo sapiens) (UniProt O14757). Description: Inhibition of wild-type human partial length CHEK1 (M1 to G289 residues) expressed in Escherichia coli BL21 assessed as residual activity at 1000 nM after 30 mins by Kinomescan method relative to control.
The target of experiment [6] is Dual specificity protein kinase CLK3 (Homo sapiens) (UniProt P49761). Description: Inhibition of wild-type human full length CLK3 (M1 to R490 residues) expressed in Escherichia coli BL21 assessed as residual activity at 1000 nM after 30 mins by Kinomescan method relative to control. The method in brief:
as §1

For experiment [7], the target named is Dual specificity tyrosine-phosphorylation-regulated kinase 2 (Homo sapiens) (UniProt Q92630). Description: Inhibition of wild-type human full length DYRK2 (M1 to S528 residues) expressed in HEK293 cells assessed as residual activity at 1000 nM after 30 mins by Kinomescan method relative to control. The format is cell-based. The essentials:
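Single-concentration screen at 1 µM across a 456-kinase KINOMEscan panel. The read-out is Percent Control for each kinase.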

For experiment [8], the system named is Epidermal growth factor receptor (Homo sapiens), P00533 [UNDEFINED MUTATION]. The experiment can be described thus: Inhibition of human partial length EGFR L747-T751del/Sins mutant expressed in Escherichia coli BL21 assessed as residual activity at 1000 nM after 30 mins by Kinomescan method relative to control. The method in brief:
(§2)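 KINOMEscan binding panel of 456 kinases, with the test compound at a single concentration of 1 µM. Read-out is Percent Control.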

The test system of experiment [9] is Epidermal growth factor receptor (Homo sapiens), P00533 [L858R,T790M]. The experiment can be described thus: Inhibition of human partial length EGFR L858R/T790M double mutant (R669 to V1011 residues) expressed in HEK293 cells assessed as residual activity at 1000 nM after 30 mins by Kinomescan method relative to control. It counts as cell-based. The method in brief: as §2

Experiment [10] addresses Tyrosine-protein kinase ITK/TSK (Homo sapiens) (UniProt Q08881). The experiment can be described thus: Inhibition of wild-type human partial length ITK (R335 to L620 residues) expressed in Escherichia coli BL21 assessed as residual activity at 1000 nM after 30 mins by Kinomescan method relative to control.
For experiment [11], the target named is Tyrosine-protein kinase Lyn (Homo sapiens) (UniProt P07948). The experiment can be described thus: Inhibition of wild-type human partial length LYN (C219 to Q511 residues) expressed in Escherichia coli BL21 assessed as residual activity at 1000 nM after 30 mins by Kinomescan method relative to control.
Experiment [12] concerns the target Serine/threonine-protein kinase MARK2 (Homo sapiens) (UniProt Q7KZI7). The experiment can be described thus: Inhibition of wild-type human partial length MARK2 (M1 to R450 residues) expressed in Escherichia coli BL21 assessed as residual activity at 1000 nM after 30 mins by Kinomescan method relative to control.
Experiment [13] addresses Dual specificity mitogen-activated protein kinase kinase 6 (Homo sapiens) (UniProt P52564). Description: Inhibition of wild-type human partial length MEK6 (K36 to D334 residues) expressed in Escherichia coli BL21 assessed as residual activity at 1000 nM after 30 mins by Kinomescan method relative to control.
Experiment [14] relates to Phosphatidylinositol 4,5-bisphosphate 3-kinase catalytic subunit alpha isoform (Homo sapiens), P42336 [I800L]. The experiment can be described thus: Inhibition of human partial length PIK3CA I800L mutant (R108 to N1068 residues) expressed in HEK293 cells assessed as residual activity at 1000 nM after 30 mins by Kinomescan method relative to control. The format is cell-based. The method in brief: as §1
Chain of Phosphatidylinositol 4,5-bisphosphate 3-kinase catalytic subunit alpha isoform (Homo sapiens), P42336 [I800L] (P42336 whole entry I800L, the tested form may be a part, canonical isoform): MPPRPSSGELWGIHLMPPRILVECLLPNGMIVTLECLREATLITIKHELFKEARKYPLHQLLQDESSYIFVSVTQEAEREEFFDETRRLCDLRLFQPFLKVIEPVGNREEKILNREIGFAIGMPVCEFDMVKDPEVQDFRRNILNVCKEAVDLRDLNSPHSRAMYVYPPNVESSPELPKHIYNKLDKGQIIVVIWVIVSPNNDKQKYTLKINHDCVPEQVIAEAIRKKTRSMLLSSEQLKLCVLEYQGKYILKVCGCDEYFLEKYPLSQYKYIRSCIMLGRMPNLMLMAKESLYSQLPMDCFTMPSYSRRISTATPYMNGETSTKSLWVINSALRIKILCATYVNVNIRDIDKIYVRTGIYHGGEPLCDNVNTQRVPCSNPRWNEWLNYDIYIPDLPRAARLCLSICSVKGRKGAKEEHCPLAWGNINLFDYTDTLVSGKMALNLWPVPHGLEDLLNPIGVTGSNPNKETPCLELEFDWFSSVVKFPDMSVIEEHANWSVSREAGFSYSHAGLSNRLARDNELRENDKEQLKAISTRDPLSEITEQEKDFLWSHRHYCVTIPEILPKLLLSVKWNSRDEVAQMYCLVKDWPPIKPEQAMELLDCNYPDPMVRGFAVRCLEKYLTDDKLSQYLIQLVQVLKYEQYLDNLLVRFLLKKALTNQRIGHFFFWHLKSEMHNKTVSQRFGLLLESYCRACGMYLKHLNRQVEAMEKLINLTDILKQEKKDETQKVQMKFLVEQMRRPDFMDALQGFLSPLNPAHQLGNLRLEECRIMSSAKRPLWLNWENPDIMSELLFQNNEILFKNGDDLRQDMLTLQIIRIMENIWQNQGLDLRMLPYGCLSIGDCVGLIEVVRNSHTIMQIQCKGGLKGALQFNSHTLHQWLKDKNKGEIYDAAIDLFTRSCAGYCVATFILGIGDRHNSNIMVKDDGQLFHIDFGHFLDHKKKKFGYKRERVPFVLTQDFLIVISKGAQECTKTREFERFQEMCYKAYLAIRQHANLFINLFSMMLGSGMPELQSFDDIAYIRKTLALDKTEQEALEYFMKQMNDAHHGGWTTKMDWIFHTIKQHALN

Experiment [15] concerns the target Membrane-associated tyrosine- and threonine-specific cdc2-inhibitory kinase (Homo sapiens) (UniProt Q99640). The experiment can be described thus: Inhibition of wild-type human partial length PKMYT1 (A88 to G366 residues) expressed in Escherichia coli BL21 assessed as residual activity at 1000 nM after 30 mins by Kinomescan method relative to control.
Experiment [16] has as its system Proto-oncogene tyrosine-protein kinase receptor Ret (Homo sapiens), P07949 [M918T]. The experiment can be described thus: Inhibition of human partial length RET M918T mutant (E713 to D1014 residues) expressed in Escherichia coli BL21 assessed as residual activity at 1000 nM after 30 mins by Kinomescan method relative to control. The method in brief: as §1
For experiment [17], the target named is Rho-associated protein kinase 2 (Homo sapiens) (UniProt O75116). Description: Inhibition of wild-type human partial length ROCK2 (M1 to T431 residues) expressed in HEK293 cells assessed as residual activity at 1000 nM after 30 mins by Kinomescan method relative to control. It counts as cell-based.
Experiment [18] deals with Serine/threonine-protein kinase SIK1 (Homo sapiens) (UniProt P57059). The experiment can be described thus: Inhibition of wild-type human partial length SIK (M1 to Y304 residues) expressed in Escherichia coli BL21 assessed as residual activity at 1000 nM after 30 mins by Kinomescan method relative to control.
Experiment [19] has as its target Serine/threonine-protein kinase 16 (Homo sapiens) (UniProt O75716). The experiment can be described thus: Inhibition of wild-type human partial length STK16 (G11 to I305 residues) expressed in Escherichia coli BL21 assessed as residual activity at 1000 nM after 30 mins by Kinomescan method relative to control.
Experiment [20] deals with Serine/threonine-protein kinase VRK2 (Homo sapiens) (UniProt Q86Y07). Description: Inhibition of wild-type human partial length VRK2 (M1 to T336 residues) expressed in HEK293 cells assessed as residual activity at 1000 nM after 30 mins by Kinomescan method relative to control. It counts as cell-based.
Chain of Serine/threonine-protein kinase VRK2 (Homo sapiens) (Q86Y07 whole entry, the tested form may be a part): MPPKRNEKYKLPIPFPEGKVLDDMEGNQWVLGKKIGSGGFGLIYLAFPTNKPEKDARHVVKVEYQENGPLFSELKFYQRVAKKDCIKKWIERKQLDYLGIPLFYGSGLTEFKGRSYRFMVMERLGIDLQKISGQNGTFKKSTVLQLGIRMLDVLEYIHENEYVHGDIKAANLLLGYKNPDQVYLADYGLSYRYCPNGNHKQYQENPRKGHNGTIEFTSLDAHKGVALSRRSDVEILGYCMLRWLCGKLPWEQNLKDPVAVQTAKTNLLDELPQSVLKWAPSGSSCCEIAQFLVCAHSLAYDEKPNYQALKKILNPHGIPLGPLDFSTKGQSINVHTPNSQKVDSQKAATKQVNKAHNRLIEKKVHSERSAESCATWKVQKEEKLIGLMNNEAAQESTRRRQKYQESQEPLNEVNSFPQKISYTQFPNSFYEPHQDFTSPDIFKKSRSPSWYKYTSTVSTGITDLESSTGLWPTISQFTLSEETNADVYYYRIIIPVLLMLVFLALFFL
In experiment [21] the target is Tyrosine-protein kinase Yes (Homo sapiens) (UniProt P07947). Description: Inhibition of wild-type human partial length YES (T257 to L543 residues) expressed in Escherichia coli BL21 assessed as residual activity at 1000 nM after 30 mins by Kinomescan method relative to control.

Chain of Serine/threonine-protein kinase MARK2 (Homo sapiens) (Q7KZI7 whole entry, the tested form may be a part): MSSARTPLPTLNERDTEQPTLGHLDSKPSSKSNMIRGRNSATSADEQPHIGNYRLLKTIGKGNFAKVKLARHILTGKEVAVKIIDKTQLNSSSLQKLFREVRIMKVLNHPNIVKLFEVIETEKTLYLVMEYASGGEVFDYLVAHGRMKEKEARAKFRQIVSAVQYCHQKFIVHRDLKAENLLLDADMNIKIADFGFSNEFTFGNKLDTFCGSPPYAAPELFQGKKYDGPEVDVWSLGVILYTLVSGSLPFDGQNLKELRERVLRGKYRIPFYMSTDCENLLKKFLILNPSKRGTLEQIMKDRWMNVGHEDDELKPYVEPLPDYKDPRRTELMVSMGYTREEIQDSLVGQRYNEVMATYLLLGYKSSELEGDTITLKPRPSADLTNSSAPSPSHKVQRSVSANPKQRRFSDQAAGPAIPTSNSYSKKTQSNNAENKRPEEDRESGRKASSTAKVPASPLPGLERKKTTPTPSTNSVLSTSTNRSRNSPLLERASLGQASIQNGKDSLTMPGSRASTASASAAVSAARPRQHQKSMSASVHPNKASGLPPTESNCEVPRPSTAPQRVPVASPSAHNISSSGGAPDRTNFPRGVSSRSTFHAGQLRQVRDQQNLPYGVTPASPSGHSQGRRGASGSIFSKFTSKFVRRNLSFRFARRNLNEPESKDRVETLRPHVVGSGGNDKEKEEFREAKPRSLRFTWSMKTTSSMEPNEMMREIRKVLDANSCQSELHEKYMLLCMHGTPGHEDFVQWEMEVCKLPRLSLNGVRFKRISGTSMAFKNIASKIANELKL
Chain of Dual specificity mitogen-activated protein kinase kinase 6 (Homo sapiens) (P52564 whole entry, the tested form may be a part, canonical isoform): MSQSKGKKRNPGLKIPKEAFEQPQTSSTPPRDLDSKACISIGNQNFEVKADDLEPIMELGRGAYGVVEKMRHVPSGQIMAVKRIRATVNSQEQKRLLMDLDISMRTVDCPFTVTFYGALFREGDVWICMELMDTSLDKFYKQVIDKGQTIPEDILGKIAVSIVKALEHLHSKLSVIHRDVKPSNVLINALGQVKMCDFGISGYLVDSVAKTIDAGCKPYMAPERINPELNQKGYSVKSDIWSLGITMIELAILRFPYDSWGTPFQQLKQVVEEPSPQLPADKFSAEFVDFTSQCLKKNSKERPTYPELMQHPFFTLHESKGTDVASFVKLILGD
Chain of Tyrosine-protein kinase ITK/TSK (Homo sapiens) (Q08881 whole entry, the tested form may be a part): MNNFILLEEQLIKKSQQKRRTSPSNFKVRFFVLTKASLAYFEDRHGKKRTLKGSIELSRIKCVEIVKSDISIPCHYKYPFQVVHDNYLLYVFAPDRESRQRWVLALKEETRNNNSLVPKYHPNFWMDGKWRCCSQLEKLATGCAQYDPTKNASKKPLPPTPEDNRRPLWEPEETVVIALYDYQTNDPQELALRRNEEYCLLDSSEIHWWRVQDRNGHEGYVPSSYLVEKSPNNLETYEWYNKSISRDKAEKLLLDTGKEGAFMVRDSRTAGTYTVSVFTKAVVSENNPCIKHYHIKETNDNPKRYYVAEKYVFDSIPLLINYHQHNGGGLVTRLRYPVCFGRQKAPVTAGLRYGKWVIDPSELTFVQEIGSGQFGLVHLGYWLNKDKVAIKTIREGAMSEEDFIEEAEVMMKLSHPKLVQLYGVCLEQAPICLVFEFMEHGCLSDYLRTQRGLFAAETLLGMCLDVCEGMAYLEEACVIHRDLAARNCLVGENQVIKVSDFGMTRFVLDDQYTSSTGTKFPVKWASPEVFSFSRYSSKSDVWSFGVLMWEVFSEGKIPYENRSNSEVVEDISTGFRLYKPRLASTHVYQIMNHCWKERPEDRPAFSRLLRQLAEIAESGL

The IC50 is the concentration that inhibits the measured activity by half. A high value points to weaker potency. Turning to `COc1cc(OC)c(Cl)c(N2Cc3cnc(Nc4ccc(F)cc4)nc3N(C3CCN(C(=O)/C=C/CN(C)C)CC3)C2=O)c1Cl`, the IC50 with NCI-H520 turned out to be 8.69 nM. Besides, the Activity turned out to be 31% in experiment [1]; 100% in [2]; 100% in [3]; 100% in experiment [4]; 100% in experiment [5]; 100% in experiment [6]. The Activity in experiment [7] worked out at 100%; in experiment [8] it was 95%; in experiment [9], 94%; in experiment [10], 100%; in [11], 7.6%; in experiment [12], 90%. In addition, the Activity was 92% in experiment [13]; 83% in [14]; 100% in experiment [15]; 7.1% in experiment [16]; 100% in experiment [17]; 19% in experiment [18]. Besides, the Activity in experiment [19] amounted to 100%; in experiment [20], 100%; in experiment [21] it was 34%.

The values above are taken from ChEMBL document CHEMBL4043093, “2-Oxo-3, 4-dihydropyrimido[4, 5-d]pyrimidinyl derivatives as new irreversible pan fibroblast growth factor receptor (FGFR) inhibitors” (Eur J Med Chem, 2017).
